Results published in ChEMBL document CHEMBL4673245, “Discovery of AZD9833, a Potent and Orally Bioavailable Selective Estrogen Receptor Degrader and Antagonist” (J Med Chem, 2020).
Converted amounts (≈) assume the structure as drawn.

Columns and labels:
Cytochrome P450 2C9 = Cytochrome P450 2C9 (Homo sapiens, UniProt P11712); assay: Inhibition of CYP2C9 in human liver microsomes; assay type: ADME
Procedure, shortened: (§1)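 High-throughput human liver microsome panel of five CYP isoforms; inhibition reported as IC50.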

[1] = In vivo antagonist activity at ERalpha in human MCF7 cells xenografted CB17 SCID mouse assessed as decrease in PR expression level at 50 mg/kg, po administered daily via oral gavage for 21 days measured 24 hrs post last dose by Western blot analysis relative to control; assay type: functional; parameters: scale not given: the % may be the effect or the level left; conditions: time 21 day
[2] = Solubility of compound in FASSIF at pH 6.5 using crystalline form of sample; assay type: physicochemical
[3] = Intrinsic clearance in mouse hepatocytes assessed per million cells; assay type: ADME, cell-based, Hepatocyte; conditions: read-out: CLH
Procedure, shortened: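 Compound added from DMSO stock to isolated hepatocytes diluted to 1x10⁶ cells/mL. Metabolic turnover rate is reported as intrinsic clearance in µl/min/10⁶ cells.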

[4] = Clearance in rat at 0.5 mg/kg, iv or 1 mg/kg, po; assay type: ADME, organism-based; conditions: in vivo
Procedure, shortened: (§2)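 Rat PK: single IV dose 0.5 mg/kg and oral dose 1 mg/kg, formulated in 5% DMSO:95% hydroxypropyl-β-cyclodextrin (30% w/v), dosed at 1 mL/kg IV and 4 mL/kg PO.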

Cytochrome P450 2D6 = Cytochrome P450 2D6 (Homo sapiens, UniProt P10635); assay: Inhibition of CYP2D6 in human liver microsomes; assay type: ADME; procedure, shortened: as §1
[5] = Photostability of compound under 1.2 mil lux.h white light and 200 W.h/m2 UV light assessed parent compound remaining using crystalline form of sample by chromatographic method; assay type: physicochemical
[6] = Antitumor activity against human […] cells xenografted in CB17 SCID mouse assessed as tumor regression at 10 mg/kg, po administered daily via oral gavage for 21 days relative to control; assay type: functional, MCF7; conditions: time 21 day
[7] = Volume of distribution at steady state in mouse at 2 mg/kg, iv or 5 mg/kg, po; assay type: ADME, organism-based; conditions: in vivo, read-out: Vdss
[8] = Intrinsic clearance in rat hepatocytes assessed per million cells; assay type: ADME, cell-based, Hepatocyte; conditions: read-out: CLH
Procedure, shortened: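 Hepatocyte intrinsic clearance measured from DMSO stock in isolated hepatocytes diluted to 1x10⁶ cells/mL; rate expressed as µl/min/10⁶ cells.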

[9] = Stability of compound at 60 degC and 75% relative humidity assessed parent compound remaining measured 1 week using crystalline form of sample by chromatographic method; assay type: physicochemical; conditions: solid sample, time 1 weeks, read-out: Stabilty
[10] = Half-life in mouse at 2 mg/kg, iv or 5 mg/kg, po; assay type: ADME, organism-based; conditions: in vivo
[11] = Antitumor activity against human […] cells xenografted in CB17 SCID mouse assessed as tumor growth inhibition at 2 mg/kg, po administered daily via oral gavage for 21 days relative to control; assay type: functional; conditions: MCF7, po, time 21 day, read-out: TGI
[12] = Clearance in mouse at 2 mg/kg, iv or 5 mg/kg, po; assay type: ADME, organism-based; conditions: in vivo
[13] = Stability of compound at 60 degC and ambient dry condition assessed parent compound remaining measured 2 weeks using amorphous form of sample by chromatographic method; assay type: physicochemical; conditions: solid sample, read-out: Stabilty
MCF7 = assay: Antiproliferative activity against human wild-type MCF7 cells assessed as decrease in estradiol-mediated cell viability incubated for 4 to 6 days by SYTOX Green dye based fluorescence assay; assay type: functional
[14] = Dissociation constant, dibasic pKa of compound in 0.1 M potassium chloride in presence of piperidine by UV-vis spectroscopy; assay type: physicochemical
[15] = Oral bioavailability in rat at 1 mg/kg; assay type: ADME, organism-based; conditions: in vivo; procedure, shortened: as §2
[16] = Oral bioavailability in mouse at 5 mg/kg; assay type: ADME, organism-based; conditions: in vivo
[17] = Solubility of compound in phosphate buffer at pH 7.4 using crystalline form of sample; assay type: physicochemical
[18] = Stability of compound at 60 degC and ambient dry condition assessed parent compound remaining measured 2 weeks using crystalline form of sample by chromatographic method; assay type: physicochemical; conditions: solid sample, read-out: Stabilty
[19] = biological target: T1, Estrogen receptor (Homo sapiens) (UniProt P03372); assay: Induction of ERalpha degradation in human MCF7 cells assessed as maximum degradation incubated for 18 to 24 hrs by Alexa fluor 488/Hoechst staining based immunofluorescence imaging analysis relative to fulvestrant; assay type: cell-based; conditions: time lower […], time upper […]
T1 sequence (whole entry): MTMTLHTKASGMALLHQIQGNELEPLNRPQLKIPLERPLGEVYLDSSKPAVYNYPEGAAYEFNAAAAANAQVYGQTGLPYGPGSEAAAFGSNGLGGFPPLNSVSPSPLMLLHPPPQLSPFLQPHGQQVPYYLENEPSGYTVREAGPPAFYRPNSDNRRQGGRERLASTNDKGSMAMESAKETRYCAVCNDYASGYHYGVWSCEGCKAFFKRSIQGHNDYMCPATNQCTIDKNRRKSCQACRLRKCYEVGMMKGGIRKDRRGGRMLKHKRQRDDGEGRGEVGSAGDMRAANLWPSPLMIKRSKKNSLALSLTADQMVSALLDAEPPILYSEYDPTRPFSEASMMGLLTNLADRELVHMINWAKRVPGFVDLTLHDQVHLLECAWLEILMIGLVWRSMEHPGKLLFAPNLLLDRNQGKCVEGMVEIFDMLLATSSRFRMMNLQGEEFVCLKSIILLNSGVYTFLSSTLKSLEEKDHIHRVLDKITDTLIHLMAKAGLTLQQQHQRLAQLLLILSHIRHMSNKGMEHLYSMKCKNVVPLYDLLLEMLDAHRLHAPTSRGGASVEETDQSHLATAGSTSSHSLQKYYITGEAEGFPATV

Histamine H3 receptor = Histamine H3 receptor (Homo sapiens, UniProt Q9Y5N1); assay: Antagonist activity at human histamine H3 receptor expressed in CHO-K1 cells after 10 mins by HTRF assay; assay type: cell-based
[20] = Chemical stability of compound assessed as drug degradation in deuterated buffer at pH 7.4 measured for 8 days; assay type: physicochemical; conditions: pH 7.4, 192 h, time 8 day
[21] = Fraction unbound in human plasma by equilibrium dialysis method; assay type: ADME, cell-free
Procedure, shortened: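 Fraction unbound measured from DMSO stock by equilibrium dialysis in 10% human plasma.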

[22] = Dissociation constant, dibasic pKa of compound in 0.1 M potassium chloride in presence of azetidine by UV-vis spectroscopy; assay type: physicochemical
[23] = Chemical stability of compound assessed as drug degradation in buffer at pH 7.4 stored at 22 to 60 degreeC measured after 5 days; assay type: physicochemical; conditions: pH 7.4, 120 h, time 5 day
[24] = Chemical stability of compound assessed as drug degradation in buffer at pH 1 stored at 22 to 60 degreeC measured after 5 days; assay type: physicochemical; conditions: pH 1, 120 h, time 5 day
[25] = Photostability of compound under 1.2 mil lux.h white light and 200 W.h/m2 UV light assessed parent compound remaining using amorphous form of sample by chromatographic method; assay type: physicochemical
[26] = Fraction absorbed in rat at 0.5 mg/kg, iv or 1 mg/kg, po; assay type: ADME, organism-based; conditions: in vivo, read-out: Fabs; procedure, shortened: as §2
Cytochrome P450 3A4 = Cytochrome P450 3A4 (Homo sapiens, UniProt P08684); assay: Inhibition of CYP3A4 in human liver microsomes; assay type: ADME; procedure, shortened: as §1
Cytochrome P450 2C19 = Cytochrome P450 2C19 (Homo sapiens, UniProt P33261); assay: Inhibition of CYP2C19 in human liver microsomes; assay type: ADME; procedure, shortened: as §1
[27] = Chemical stability of compound assessed as drug degradation in buffer at pH 10 stored at 22 to 60 degreeC measured after 5 days; assay type: physicochemical; conditions: pH 10, 120 h, time 5 day

Cytochrome P450 2C19, sequence (P33261 whole entry): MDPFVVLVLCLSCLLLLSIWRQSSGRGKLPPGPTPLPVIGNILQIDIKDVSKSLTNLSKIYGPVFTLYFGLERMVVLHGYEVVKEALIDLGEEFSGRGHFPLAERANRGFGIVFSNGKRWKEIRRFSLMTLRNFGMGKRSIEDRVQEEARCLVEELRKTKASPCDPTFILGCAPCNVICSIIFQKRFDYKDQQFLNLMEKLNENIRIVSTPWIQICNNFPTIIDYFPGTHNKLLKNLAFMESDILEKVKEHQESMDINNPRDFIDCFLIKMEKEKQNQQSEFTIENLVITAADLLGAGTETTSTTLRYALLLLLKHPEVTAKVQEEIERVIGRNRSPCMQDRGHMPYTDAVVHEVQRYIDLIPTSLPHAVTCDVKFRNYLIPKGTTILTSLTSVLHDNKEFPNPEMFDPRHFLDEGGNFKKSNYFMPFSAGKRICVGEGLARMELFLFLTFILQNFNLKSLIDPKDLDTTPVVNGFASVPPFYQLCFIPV
Cytochrome P450 2C9, sequence (P11712 whole entry, canonical isoform): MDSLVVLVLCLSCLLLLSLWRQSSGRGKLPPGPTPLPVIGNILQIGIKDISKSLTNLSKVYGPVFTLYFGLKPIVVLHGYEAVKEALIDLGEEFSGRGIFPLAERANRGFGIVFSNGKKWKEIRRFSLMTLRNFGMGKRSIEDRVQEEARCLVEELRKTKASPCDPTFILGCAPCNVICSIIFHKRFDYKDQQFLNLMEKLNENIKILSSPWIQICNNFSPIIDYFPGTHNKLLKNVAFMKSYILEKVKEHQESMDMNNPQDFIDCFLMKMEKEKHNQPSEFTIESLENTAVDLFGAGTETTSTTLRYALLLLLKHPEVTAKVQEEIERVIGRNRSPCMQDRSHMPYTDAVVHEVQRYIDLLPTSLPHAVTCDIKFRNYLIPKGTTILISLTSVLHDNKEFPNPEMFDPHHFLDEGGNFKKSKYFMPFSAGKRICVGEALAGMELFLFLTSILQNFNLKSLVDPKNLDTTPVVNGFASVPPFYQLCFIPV
Histamine H3 receptor, sequence (Q9Y5N1 whole entry): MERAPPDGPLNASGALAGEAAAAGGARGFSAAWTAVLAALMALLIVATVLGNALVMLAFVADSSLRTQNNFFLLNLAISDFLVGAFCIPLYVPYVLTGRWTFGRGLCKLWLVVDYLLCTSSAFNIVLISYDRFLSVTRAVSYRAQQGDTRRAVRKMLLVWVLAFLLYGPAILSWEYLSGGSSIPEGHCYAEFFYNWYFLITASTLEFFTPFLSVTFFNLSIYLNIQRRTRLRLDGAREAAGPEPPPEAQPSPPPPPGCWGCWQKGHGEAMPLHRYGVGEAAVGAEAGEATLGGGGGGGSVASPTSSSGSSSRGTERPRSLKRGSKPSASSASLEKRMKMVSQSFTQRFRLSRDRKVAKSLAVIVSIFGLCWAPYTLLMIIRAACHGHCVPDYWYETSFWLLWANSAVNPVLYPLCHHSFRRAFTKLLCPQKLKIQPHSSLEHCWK
Cytochrome P450 3A4, sequence (P08684 whole entry): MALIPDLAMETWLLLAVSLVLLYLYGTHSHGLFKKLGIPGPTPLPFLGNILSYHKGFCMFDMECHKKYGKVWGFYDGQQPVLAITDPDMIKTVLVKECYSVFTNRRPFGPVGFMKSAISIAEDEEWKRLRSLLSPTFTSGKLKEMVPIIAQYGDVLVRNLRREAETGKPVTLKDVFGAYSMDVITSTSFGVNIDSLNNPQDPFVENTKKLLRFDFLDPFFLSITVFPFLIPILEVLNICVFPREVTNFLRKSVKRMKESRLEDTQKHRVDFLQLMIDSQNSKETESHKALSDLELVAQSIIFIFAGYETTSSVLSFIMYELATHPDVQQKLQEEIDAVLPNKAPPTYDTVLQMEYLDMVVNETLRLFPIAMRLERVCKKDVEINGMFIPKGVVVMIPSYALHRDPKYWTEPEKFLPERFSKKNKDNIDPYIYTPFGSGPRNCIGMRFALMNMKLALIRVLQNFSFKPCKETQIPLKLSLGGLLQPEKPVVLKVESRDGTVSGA
Cytochrome P450 2D6, sequence (P10635 whole entry): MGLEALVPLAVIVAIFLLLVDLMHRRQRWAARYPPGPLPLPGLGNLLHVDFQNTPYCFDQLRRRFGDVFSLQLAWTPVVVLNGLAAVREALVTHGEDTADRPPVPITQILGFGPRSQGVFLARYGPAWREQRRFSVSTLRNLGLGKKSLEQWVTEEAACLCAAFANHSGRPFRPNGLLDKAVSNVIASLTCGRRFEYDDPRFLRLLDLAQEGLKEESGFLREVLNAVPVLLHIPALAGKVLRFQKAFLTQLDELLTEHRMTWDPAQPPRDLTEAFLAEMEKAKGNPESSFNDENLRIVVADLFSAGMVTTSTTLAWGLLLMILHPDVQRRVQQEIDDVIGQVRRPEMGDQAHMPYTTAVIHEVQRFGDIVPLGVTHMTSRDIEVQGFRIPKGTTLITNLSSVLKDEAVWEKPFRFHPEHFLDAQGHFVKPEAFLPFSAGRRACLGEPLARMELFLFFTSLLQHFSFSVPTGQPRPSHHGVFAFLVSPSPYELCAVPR

Compound: C[C@@H]1Cc2c(ccc3[nH]ncc23)[C@@H](c2ccc(NC3CN(CCCF)C3)cn2)N1CC(F)(F)F [CAMIZESTRANT]
- IC50 (Cytochrome P450 2C9): > 30000 nM
- Activity [1]: 6.3%
- solubility thermodynamic [2]: 1500 µg/mL (≈ 3150 µM)
- hepatocyte CLint [3]: 18 µL/min/1e6 cells
- clearance [4]: 73 mL/min/kg
- IC50 (Cytochrome P450 2D6): 4300 nM
- Stabilty [5]: 98.9%
- Activity [6]: 15%
- Vd [7]: 9.2 L/kg
- hepatocyte CLint [8]: 23 µL/min/1e6 cells
- remaining at 168 h [9]: 99.5%
- half-life [10]: 5.1 h
- inhibition in vivo at 2 mg/kg [11]: 73%
- clearance [12]: 59 mL/min/kg
- remaining at 336 h [13]: 98.4%
- IC50 (MCF7): 5.01 nM
- pKa [14]: 4.8
- bioavailability [15]: 19%
- bioavailability [16]: 16%
- solubility thermodynamic [17]: 400 µg/mL (≈ 839 µM)
- remaining at 336 h [18]: 99.4%
- Emax [19]: 99%
- IC50 (Histamine H3 receptor): 330 nM
- Stabilty [20]: Stable
- fraction unbound [21]: 0.23
- pKa [22]: 8.4
- Stabilty [23]: Unstable
- Stabilty [24]: Unstable
- Stabilty [25]: 78.9%
- Fa [26]: > 95%
- IC50 (Cytochrome P450 3A4): 2200 nM
- IC50 (Cytochrome P450 2C19): > 30000 nM
- Stabilty [27]: Unstable
